For three compounds, Activity results are on record in ChEMBL document CHEMBL1152452, “Modifications incorporated in CpG motifs of oligodeoxynucleotides lead to antagonist activity of toll-like receptors 7 and 9” (2009).

In assay [1] the test system is Mus musculus. The assay is described as follows: Immunostimulatory activity in C57BL/6 mouse assessed as inhibition of 5'-CTATCTGACGTTCTCTGT-3'-induced TNFalpha production in serum at 2 mg/kg, sc administered 24 hrs prior to 5'-CTATCTGACGTTCTCTGT-3' challenge measured after 2 hrs by Luminex multiplex assay. It is filed as functional, organism-based. Further details: dose 2 mg/kg. In outline: (§1)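 C57BL/6 mice received 2 mg/kg ODN sc in one flank. After 24 h, the TLR9 agonist ODN was given at 0.5 mg/kg sc in the opposite flank. Blood was drawn 2 h later and serum cytokines/chemokines were quantified by Luminex multiplex assay. Percent inhibition was taken against the agonist alone. Representative of three experiments.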

Assay [2] has as its system Mus musculus. The assay is described as follows: Immunostimulatory activity in C57BL/6 mouse assessed as inhibition of 5'-CTATCTGACGTTCTCTGT-3'-induced KC production in serum at 2 mg/kg, sc administered 24 hrs prior to 5'-CTATCTGACGTTCTCTGT-3' challenge measured after 2 hrs by Luminex multiplex assay. It is filed as functional, organism-based. Also noted: dose 2 mg/kg. The method in brief: as §1

Assay [3] concerns Splenocyte. The assay is described as follows: Immunostimulatory activity in C57BL/6 mouse splenocytes assessed as induction of IL12 secretion at 2 to 10 ug/ml after 24 hrs by sandwich ELISA. It is filed as functional, cell-based. In outline:
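C57BL/6 splenocytes (mice 5–8 weeks) at 5 × 10^6 cells/mL in RPMI complete medium. ODNs dissolved in PBS were added and the cells incubated at 37 °C for 24 h. Supernatant IL-12 or IL-6 was measured by sandwich ELISA. Runs were done two or three times, in duplicate per concentration.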

A further assay concerns J774. Briefly: Inhibition of 5'-CTATCTGACGTTCTCTGT-3'-activated NF-kappaB activity in mouse J774 cells at 2.5 ug/ml after 1 hr by EMSA. It counts as cell-based. In outline:
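J774 murine macrophages were grown in DMEM with 10% FBS and antibiotics, plated at 5 × 10^6 cells/well, and co-incubated for 1 h with the agonist ODN (0.5 µg/mL) and test ODN (2.5 µg/mL). Nuclear extracts were prepared and NF-κB binding was analysed by EMSA on native polyacrylamide gels with autoradiography.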

Assay [4] deals with Splenocyte. Briefly: Inhibition of 5'-CTATCTGACGTTCTCTGT-3'-induced IL12 secretion in C57BL/6 mouse splenocytes at 4 ug/ml after 24 hrs by sandwich ELISA. It is filed as functional, cell-based. The method in brief: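 Splenocytes from 5–8-week C57BL/6 mice, 5 × 10^6 cells/mL in RPMI complete medium, were co-incubated with the TLR9 agonist ODN (1 µg/mL) plus test ODN at 1 or 4 µg/mL, or over a concentration series, at 37 °C for 24 h. Supernatant IL-12 or IL-6 was measured by sandwich ELISA. Runs were done in duplicate, with three independent experiments.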

Assay [5] deals with Mus musculus. The assay is described as follows: Immunostimulatory activity in C57BL/6 mouse assessed as inhibition of 5'-CTATCTGACGTTCTCTGT-3'-induced MCP1 production in serum at 2 mg/kg, sc administered 24 hrs prior to 5'-CTATCTGACGTTCTCTGT-3' challenge measured after 2 hrs by Luminex multiplex assay. It counts as functional, organism-based. Also noted: dose 2 mg/kg. The method in brief:
as §1

Assay [6] has as its target T1, Toll-like receptor 9 (Mus musculus) (UniProt Q9EQU3).
T1 sequence (whole entry): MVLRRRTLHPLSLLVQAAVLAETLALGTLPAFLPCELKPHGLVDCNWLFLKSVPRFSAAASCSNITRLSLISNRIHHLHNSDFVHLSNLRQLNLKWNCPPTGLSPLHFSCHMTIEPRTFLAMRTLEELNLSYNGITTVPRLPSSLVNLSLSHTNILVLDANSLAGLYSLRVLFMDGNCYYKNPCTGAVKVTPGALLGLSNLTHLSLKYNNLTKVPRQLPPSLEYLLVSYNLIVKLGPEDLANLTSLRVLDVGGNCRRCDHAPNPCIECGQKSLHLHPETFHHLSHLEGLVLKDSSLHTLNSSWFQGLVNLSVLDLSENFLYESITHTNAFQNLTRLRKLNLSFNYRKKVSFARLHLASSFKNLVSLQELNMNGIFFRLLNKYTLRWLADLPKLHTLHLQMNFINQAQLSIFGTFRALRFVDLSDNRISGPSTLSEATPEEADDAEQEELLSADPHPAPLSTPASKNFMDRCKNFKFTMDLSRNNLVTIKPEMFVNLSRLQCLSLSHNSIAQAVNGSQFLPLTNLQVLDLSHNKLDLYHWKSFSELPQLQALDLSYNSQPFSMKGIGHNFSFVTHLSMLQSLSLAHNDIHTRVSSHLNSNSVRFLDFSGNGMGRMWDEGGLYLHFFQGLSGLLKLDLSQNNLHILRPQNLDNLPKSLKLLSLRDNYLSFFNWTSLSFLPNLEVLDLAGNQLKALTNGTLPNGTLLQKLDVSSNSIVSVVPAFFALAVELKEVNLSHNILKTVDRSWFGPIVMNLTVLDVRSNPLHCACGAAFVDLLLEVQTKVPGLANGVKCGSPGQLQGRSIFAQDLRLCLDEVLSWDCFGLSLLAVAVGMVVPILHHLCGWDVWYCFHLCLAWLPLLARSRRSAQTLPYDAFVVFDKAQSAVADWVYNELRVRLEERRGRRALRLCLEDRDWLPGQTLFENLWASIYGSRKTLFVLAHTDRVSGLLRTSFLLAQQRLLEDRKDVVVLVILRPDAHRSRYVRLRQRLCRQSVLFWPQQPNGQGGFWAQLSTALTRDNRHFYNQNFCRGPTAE
The assay is described as follows: Activation of mouse TLR9 expressed in HEK293 cells assessed as NF-kappaB level at 0.1 ug/mL after 18 hrs by reporter gene assay. It is filed as cell-based. The method in brief: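 HEK293 cells stably expressing mouse TLR9 were transiently transfected with a SEAP reporter for 6 h, then stimulated with ODN at 0.1, 0.3 or 1 μg/mL for 18 h. Reporter expression is given as fold change in NF-κB activity over medium. Representative of two independent experiments.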

In assay [7] the test system is Mus musculus. Briefly: Immunostimulatory activity in C57BL/6 mouse assessed as inhibition of 5'-CTATCTGACGTTCTCTGT-3'-induced MIP-1alpha production in serum at 2 mg/kg, sc administered 24 hrs prior to 5'-CTATCTGACGTTCTCTGT-3' challenge measured after 2 hrs by Luminex multiplex assay. It is filed as functional, organism-based. Further details: dose 2 mg/kg. In outline: as §1

The test system of assay [8] is Mus musculus. The assay is described as follows: Immunostimulatory activity in C57BL/6 mouse assessed as induction of TNFalpha level in serum at 2 mg/kg, sc after 2 hrs by Luminex multiplex assay. It is filed as functional, organism-based. Further details: dose 2 mg/kg. In outline:
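Female C57BL/6 mice, 5–6 weeks old, n = 3, received a single 2 mg/kg subcutaneous ODN injection in the right flank. Blood was taken by retro-orbital bleeding 2 h later. Naive mice served as baseline. Representative of three experiments.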

SMILES strings stand for the structures. Active and inactive are the calls of the source. No cut-off for these calls is given here.

Take `CO[C@@H]1[C@H](OP(=O)(S)OC[C@H]2O[C@@H](n3cnc4c(=O)[nH]c(N)nc43)C[C@@H]2OP(=O)(S)OC[C@H]2O[C@@H](n3cc(C)c(=O)[nH]c3=O)C[C@@H]2OP(=O)(S)OC[C@H]2O[C@@H](n3cc(C)c(=O)[nH]c3=O)C[C@@H]2OP(=O)(S)OC[C@H]2O[C@@H](n3ccc(N)nc3=O)C[C@@H]2OP(=O)(S)OC[C@H]2O[C@@H](n3cc(C)c(=O)[nH]c3=O)C[C@@H]2OP(=O)(S)OC[C@H]2O[C@@H](n3ccc(N)nc3=O)C[C@@H]2OP(=O)(S)OC[C@H]2O[C@@H](n3cc(C)c(=O)[nH]c3=O)C[C@@H]2OP(=O)(S)OC[C@H]2O[C@@H](n3cnc4c(=O)[nH]c(N)nc43)C[C@@H]2OP(=O)(S)OC[C@H]2O[C@@H](n3cc(C)c(=O)[nH]c3=O)C[C@@H]2O)[C@@H](COP(=O)(S)O[C@H]2C[C@H](n3cnc4c(N)ncnc43)O[C@@H]2COP(=O)(S)O[C@H]2C[C@H](n3cnc4c(=O)[nH]c(N)nc43)O[C@@H]2COP(=O)(S)O[C@H]2C[C@H](n3cc(C)c(=O)[nH]c3=O)O[C@@H]2COP(=O)(S)O[C@H]2C[C@H](n3ccc(N)nc3=O)O[C@@H]2COP(=O)(S)O[C@H]2C[C@H](n3cc(C)c(=O)[nH]c3=O)O[C@@H]2COP(=O)(S)O[C@H]2C[C@H](n3cnc4c(N)ncnc43)O[C@@H]2COP(=O)(S)O[C@H]2C[C@H](n3cc(C)c(=O)[nH]c3=O)O[C@@H]2COP(=O)(S)O[C@H]2C[C@H](n3ccc(N)nc3=O)O[C@@H]2CO)O[C@H]1n1ccc(N)nc1=O` (some centres not stated): the result in the assay with Mus musculus [1], in the assay with Mus musculus [2], in the assay with Splenocyte [3], with J774, in the assay with Splenocyte [4] and in the assay on Mus musculus [5] was Active. In addition, in the assay with Mus musculus [7], the result was Active. The outcome (in assay [6]; with Mus musculus [8]) was inactive.

Take `CO[C@@H]1[C@H](OP(=O)(S)OC[C@H]2O[C@@H](n3cc(C)c(=O)[nH]c3=O)C[C@@H]2OP(=O)(S)OC[C@H]2O[C@@H](n3cc(C)c(=O)[nH]c3=O)C[C@@H]2OP(=O)(S)OC[C@H]2O[C@@H](n3ccc(N)nc3=O)C[C@@H]2OP(=O)(S)OC[C@H]2O[C@@H](n3cc(C)c(=O)[nH]c3=O)C[C@@H]2OP(=O)(S)OC[C@H]2O[C@@H](n3ccc(N)nc3=O)C[C@@H]2OP(=O)(S)OC[C@H]2O[C@@H](n3cc(C)c(=O)[nH]c3=O)C[C@@H]2OP(=O)(S)OC[C@H]2O[C@@H](n3cnc4c(=O)[nH]c(N)nc43)C[C@@H]2OP(=O)(S)OC[C@H]2O[C@@H](n3cc(C)c(=O)[nH]c3=O)C[C@@H]2O)[C@@H](COP(=O)(S)O[C@H]2C[C@H](n3ccc(N)nc3=O)O[C@@H]2COP(=O)(S)O[C@H]2C[C@H](n3cnc4c(N)ncnc43)O[C@@H]2COP(=O)(S)O[C@H]2C[C@H](n3cnc4c(=O)[nH]c(N)nc43)O[C@@H]2COP(=O)(S)O[C@H]2C[C@H](n3cc(C)c(=O)[nH]c3=O)O[C@@H]2COP(=O)(S)O[C@H]2C[C@H](n3ccc(N)nc3=O)O[C@@H]2COP(=O)(S)O[C@H]2C[C@H](n3cc(C)c(=O)[nH]c3=O)O[C@@H]2COP(=O)(S)O[C@H]2C[C@H](n3cnc4c(N)ncnc43)O[C@@H]2COP(=O)(S)O[C@H]2C[C@H](n3cc(C)c(=O)[nH]c3=O)O[C@@H]2COP(=O)(S)O[C@H]2C[C@H](n3ccc(N)nc3=O)O[C@@H]2CO)O[C@H]1n1cnc2c(=O)[nH]c(N)nc21` (some centres not stated): the outcome in the assay on Mus musculus [1], in the assay on Mus musculus [2], in the assay on Splenocyte [3], in the assay on J774, with Splenocyte [4] and with Mus musculus [5] was Active. The result with Mus musculus [7] was Active. Also, the result (in assay [6]; in the assay with Mus musculus [8]) was inactive.

Take `Cc1cn([C@@H]2O[C@H](COP(=O)(S)O[C@H]3C[C@H](n4ccc(N)nc4=O)O[C@@H]3COP(=O)(S)O[C@H]3C[C@H](n4cc(C)c(=O)[nH]c4=O)O[C@@H]3COP(=O)(S)O[C@H]3C[C@H](n4ccc(N)nc4=O)O[C@@H]3COP(=O)(S)O[C@H]3C[C@H](n4cc(C)c(=O)[nH]c4=O)O[C@@H]3COP(=O)(S)O[C@H]3C[C@H](n4cc(C)c(=O)[nH]c4=O)O[C@@H]3COP(=O)(S)O[C@H]3C[C@H](n4cnc5c(=O)[nH]c(N)nc54)O[C@@H]3COP(=O)(S)O[C@H]3C[C@H](n4ccc(N)nc4=O)O[C@@H]3COP(=O)(S)O[C@H]3C[C@H](n4cnc5c(N)ncnc54)O[C@@H]3COP(=O)(S)O[C@H]3C[C@H](n4cnc5c(=O)[nH]c(N)nc54)O[C@@H]3COP(=O)(S)O[C@H]3C[C@H](n4cc(C)c(=O)[nH]c4=O)O[C@@H]3COP(=O)(S)O[C@H]3C[C@H](n4ccc(N)nc4=O)O[C@@H]3COP(=O)(S)O[C@H]3C[C@H](n4cc(C)c(=O)[nH]c4=O)O[C@@H]3COP(=O)(S)O[C@H]3C[C@H](n4cnc5c(N)ncnc54)O[C@@H]3COP(=O)(S)O[C@H]3C[C@H](n4cc(C)c(=O)[nH]c4=O)O[C@@H]3COP(=O)(S)O[C@@H]3C[C@@H](n4ccc(N)nc4=O)O[C@H]3CO)[C@@H](OP(=O)(S)OC[C@H]3O[C@@H](n4cnc5c(=O)[nH]c(N)nc54)C[C@@H]3OP(=O)(S)OC[C@H]3O[C@@H](n4cc(C)c(=O)[nH]c4=O)C[C@@H]3O)[C@H]2O)c(=O)[nH]c1=O` (some centres not stated): the outcome in the assay with Mus musculus [1], in the assay on Mus musculus [2], with Splenocyte [3], in the assay on J774, in the assay on Splenocyte [4] and with Mus musculus [5] was Active. Also, the result with Mus musculus [7] was Active. Besides, the outcome (in assay [6]; in the assay on Mus musculus [8]) was inactive.
